Laboratory results taken from ChEMBL document CHEMBL2062369, “¹²⁵I-radiolabeled morpholine-containing arginine-glycine-aspartate (RGD) ligand of αvβ₃ integrin as a molecular imaging probe for angiogenesis” (J Med Chem, 2012).
Active and inactive are the calls of the source. The calls are words filed in the database; no cut-off is given here.

Assays:
HUVEC [1] = test: Inhibition of IL-1beta-induced alphaV, beta3, beta5, alpha5, beta1, and alphavbeta3 expressing HUVEC adhesion to vitronectin at 0.1 to 10 uM after 30 mins by crystal violet staining method; type: functional, cell-based; settings: Homo sapiens
Summary of the method: (§1)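 Wells coated overnight at 4 °C with fibronectin (1 μg/mL) or vitronectin (10 μg/mL), blocked with 1% BSA/PBS 1 h at 37 °C. Cells in serum-free medium were preincubated with ligand (final 0.1, 1 or 10 μM) 30 min at 37 °C, then seeded at 4–5 × 10⁴/well for 2 h at 37 °C. HUVEC were IL-1β (400 U/mL)-stimulated; melanoma runs included 2 mmol/L MnCl₂. Adherent cells were stained with crystal violet, read at 540 nm, triplicate, ≥3 repeats.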

HDF [2] = test: Inhibition of HDF adhesion to vitronectin at 0.1 to 10 uM after 30 mins by crystal violet staining method; type: functional; settings: Homo sapiens; summary of the method: as §1
Integrin alpha-V/beta-3 [3] = target: T1, Integrin alpha-V/beta-3 (Homo sapiens, UniProt P05106+P06756); test: Inhibition of integrin alphaVbeta3 expressing human A375M cell adhesion to fibronectin at 0.1 to 10 uM after 30 mins by crystal violet staining method in presence of 2 mmol/L of MnCl2; type: protein-complex assay; summary of the method: as §1
Integrin alpha-V/beta-3 [4] = target: T1, Integrin alpha-V/beta-3; test: Inhibition of integrin alphavbeta3 expressing human A375M cell adhesion to vitronectin at 0.1 to 10 uM after 30 mins by crystal violet staining method in presence of 2 mmol/L of MnCl2; type: protein-complex assay; summary of the method: as §1
Integrin alpha-V/beta-3 [5] = target: T1, Integrin alpha-V/beta-3; test: Displacement of [125I] echistatin from alphaVbeta3 integrin isolated from human placenta after 3 hrs by liquid scintillation counter
Target sequence in this assay (P05106 27-788 limits assumed): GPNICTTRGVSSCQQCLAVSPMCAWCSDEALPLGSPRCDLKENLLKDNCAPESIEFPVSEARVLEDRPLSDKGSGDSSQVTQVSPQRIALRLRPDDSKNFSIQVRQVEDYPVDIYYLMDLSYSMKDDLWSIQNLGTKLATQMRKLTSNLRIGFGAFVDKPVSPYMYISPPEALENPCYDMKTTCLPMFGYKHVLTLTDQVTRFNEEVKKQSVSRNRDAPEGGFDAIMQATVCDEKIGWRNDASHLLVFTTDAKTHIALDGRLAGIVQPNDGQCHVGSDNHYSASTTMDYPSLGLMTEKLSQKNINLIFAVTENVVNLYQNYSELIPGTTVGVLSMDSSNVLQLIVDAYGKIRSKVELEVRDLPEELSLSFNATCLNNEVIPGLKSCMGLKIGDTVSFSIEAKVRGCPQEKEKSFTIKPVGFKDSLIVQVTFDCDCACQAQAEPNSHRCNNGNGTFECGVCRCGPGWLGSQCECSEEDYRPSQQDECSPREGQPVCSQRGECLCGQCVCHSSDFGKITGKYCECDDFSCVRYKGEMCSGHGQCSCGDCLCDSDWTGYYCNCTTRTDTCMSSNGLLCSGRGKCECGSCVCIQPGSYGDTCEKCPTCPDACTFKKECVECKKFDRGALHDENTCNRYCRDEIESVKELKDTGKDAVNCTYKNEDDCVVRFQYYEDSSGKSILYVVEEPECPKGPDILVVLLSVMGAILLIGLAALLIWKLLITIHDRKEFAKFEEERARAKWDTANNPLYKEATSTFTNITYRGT
Target sequence in this assay (P06756 31-889 limits assumed): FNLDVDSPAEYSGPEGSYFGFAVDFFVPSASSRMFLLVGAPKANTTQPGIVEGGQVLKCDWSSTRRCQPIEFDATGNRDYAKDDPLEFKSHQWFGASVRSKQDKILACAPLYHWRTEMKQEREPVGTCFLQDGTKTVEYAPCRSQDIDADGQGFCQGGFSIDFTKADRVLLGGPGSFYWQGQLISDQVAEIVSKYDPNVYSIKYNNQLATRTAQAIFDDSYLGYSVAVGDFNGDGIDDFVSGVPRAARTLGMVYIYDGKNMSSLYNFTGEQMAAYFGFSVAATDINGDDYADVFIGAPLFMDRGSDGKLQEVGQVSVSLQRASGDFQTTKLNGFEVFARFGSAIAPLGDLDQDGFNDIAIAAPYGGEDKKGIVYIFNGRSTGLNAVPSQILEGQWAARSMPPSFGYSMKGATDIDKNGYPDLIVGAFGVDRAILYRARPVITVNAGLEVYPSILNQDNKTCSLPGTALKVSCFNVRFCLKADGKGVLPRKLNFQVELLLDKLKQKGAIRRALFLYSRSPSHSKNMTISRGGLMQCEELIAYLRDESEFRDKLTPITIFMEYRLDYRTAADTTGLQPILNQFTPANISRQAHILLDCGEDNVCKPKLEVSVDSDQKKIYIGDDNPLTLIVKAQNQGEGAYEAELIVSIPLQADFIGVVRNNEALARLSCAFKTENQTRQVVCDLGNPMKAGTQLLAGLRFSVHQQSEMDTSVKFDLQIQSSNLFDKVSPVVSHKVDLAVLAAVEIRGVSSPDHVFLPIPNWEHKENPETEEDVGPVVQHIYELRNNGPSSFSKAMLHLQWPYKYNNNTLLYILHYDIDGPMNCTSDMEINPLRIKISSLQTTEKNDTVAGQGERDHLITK
Target sequence in this assay (P06756 891-1048 limits assumed): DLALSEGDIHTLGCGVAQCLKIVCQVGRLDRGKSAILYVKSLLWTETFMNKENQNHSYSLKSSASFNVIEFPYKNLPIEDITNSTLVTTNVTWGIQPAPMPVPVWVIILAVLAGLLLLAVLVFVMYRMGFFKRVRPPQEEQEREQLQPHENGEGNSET

HUVEC [6] = test: Inhibition of IL-1beta-induced alphav, beta3, beta5, alpha5, beta1 and alphavbeta3 expressing HUVEC adhesion to fibronectin at 0.1 to 10 uM after 30 mins by crystal violet staining method; type: functional, cell-based; settings: Homo sapiens; summary of the method: as §1
HUVEC [7] = test: Antiangiogenic activity against HUVEC seeded on matrigel layer assessed as inhibition of capillary like tube formation at 0.01 uM to 10 uM after 16 to 18 hrs by microscopic analysis; type: functional, cell-based; settings: Homo sapiens
HDF [8] = test: Inhibition of HDF adhesion to fibronectin at 0.1 to 10 uM after 30 mins by crystal violet staining method; type: functional; settings: Homo sapiens; summary of the method: as §1
Spleen = test: Biodistribution in non tumor bearing iv dosed mouse spleen after 1 to 24 hrs by micro SPECT-CT analysis; type: ADME, organism-based; settings: in vivo
Thyroid gland = test: Biodistribution in non tumor bearing iv dosed mouse thyroid after 24 hrs by micro SPECT-CT analysis; type: ADME, organism-based; settings: in vivo
Mus musculus = test: Biodistribution in non tumor bearing iv dosed mouse gallbladder after 120 mins by micro SPECT-CT analysis; type: ADME, organism-based, Gall bladder; settings: in vivo, 2 h
[9] = Drug uptake in human A375M cells xenografted in mouse tumor at 250 uCi, iv after 40 mins by micro SPECT-CT analysis in presence of c[RGD-(3'I-y)-(3R)-carboxymorpholine]; type: ADME, organism-based, Neoplasm; settings: in vivo
Summary of the method: (§2)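 SCID bg/bg mice bore s.c. shoulder grafts of 1 × 10⁶ A375 M cells plus 0.5 × 10⁶ TGFβ-activated HDF in PBS/Matrigel 1:1. Under anesthesia on a 37 °C bed, mice received 7–10 MBq tracer in 200 μL saline via tail vein. CT was acquired at 30 min, then SPECT from 40 min pi (20–36 keV window). Displacement runs got cold compound (18 mg/kg) 10 min before tracer. Tumor ROI was normalized to contralateral muscle as (TA−BA)/BA.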

Kidney = test: Biodistribution in non tumor bearing iv dosed mouse kidney after 120 mins by micro SPECT-CT analysis; type: ADME, organism-based; settings: in vivo, 2 h
[10] = Drug uptake in human A375M cells xenografted in SCID mouse tumor at 250 uCi, iv after 40 mins by micro SPECT-CT analysis; type: ADME, organism-based, Neoplasm; settings: in vivo; summary of the method: as §2

inhibition (Integrin alpha-V/beta-3 [3])	inhibition (Integrin alpha-V/beta-3 [4])	IC50 (Integrin alpha-V/beta-3 [5])	Drug uptake (Spleen)	Drug uptake (Thyroid gland)	Drug uptake (Mus musculus)	Drug uptake [9]	Drug uptake (Kidney)	Drug uptake [10]	SMILES	inhibition (HUVEC [1])	inhibition (HDF [2])	inhibition (HUVEC [6])	inhibition (HUVEC [7])	inhibition (HDF [8])
Active	Active	48 nM	–	–	–	–	–	–	N=C(N)NCCC[C@@H]1NC(=O)[C@H]2COCCN2C(=O)[C@@H](Cc2ccc(O)c(I)c2)NC(=O)[C@H](CC(=O)O)NC(=O)CNC1=O	Active	Active	Active	inactive	Active
Active	Active	–	–	–	–	–	–	–	N=C(N)NCCC[C@@H]1NC(=O)[C@H]2COCCN2C(=O)[C@@H](Cc2ccccc2)NC(=O)[C@H](CC(=O)O)NC(=O)CNC1=O	Active	Active	Active	inactive	Active
–	–	–	Active	Active	Active	Active	Active	Active	N=C(N)NCCC[C@@H]1NC(=O)[C@H]2COCCN2C(=O)[C@@H](Cc2ccc(O)c([125I])c2)NC(=O)[C@H](CC(=O)O)NC(=O)CNC1=O	–	–	–	–	–
Active	Active	–	–	–	–	–	–	–	N=C(N)NCCC[C@@H]1NC(=O)[C@H]2COCCN2C(=O)[C@@H](Cc2ccc(O)cc2)NC(=O)[C@H](CC(=O)O)NC(=O)CNC1=O	Active	Active	Active	inactive	Active
